# Hits are enriched below; roughly 4.1% of the tested compounds scored in any of these assays.
# KCNK3 block – human KCNK3 channel inhibition, primary screen; O14649; CHO-KCNK3 thallium flux, FluxOR fluorescence; stronger effect = lower value; B-score at 10 µM; 0.84% of 340,000 active;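 active = B-score under library mean minus 4 SD, starting fluorescence ratio at most library mean plus 5 SD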;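 note: more negative B-score means stronger inhibition of thallium flux through KCNK3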
# KCNK9 block – inhibitors of human KCNK9 two-pore domain potassium channel; AID 488922; HEK293 KCNK9, FluxOR thallium flux fluorescence; stronger effect = lower value; B-score at 10 µM; Q9NPC2; 1.2% of 310,000 active;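 active = ratio B-score over 3 SD below the library mean, with starting fluorescence within 5 SD of its mean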;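 note: negative B-score means less thallium flux so channel inhibition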
# KCNQ1 pot – potentiates or activates the human KCNQ1 potassium channel; P51787; B-score at 10 µM; CHO-K1 KCNQ1, thallium flux FluxOR fluorescence; stronger effect = higher value; 0.35% of 310,000 active;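 active = fluorescence ratio B-score, a plate-corrected score, at least three library SD, with initial intensity B-score within 5 SD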
# Target sequence (P51787 whole entry, looked up): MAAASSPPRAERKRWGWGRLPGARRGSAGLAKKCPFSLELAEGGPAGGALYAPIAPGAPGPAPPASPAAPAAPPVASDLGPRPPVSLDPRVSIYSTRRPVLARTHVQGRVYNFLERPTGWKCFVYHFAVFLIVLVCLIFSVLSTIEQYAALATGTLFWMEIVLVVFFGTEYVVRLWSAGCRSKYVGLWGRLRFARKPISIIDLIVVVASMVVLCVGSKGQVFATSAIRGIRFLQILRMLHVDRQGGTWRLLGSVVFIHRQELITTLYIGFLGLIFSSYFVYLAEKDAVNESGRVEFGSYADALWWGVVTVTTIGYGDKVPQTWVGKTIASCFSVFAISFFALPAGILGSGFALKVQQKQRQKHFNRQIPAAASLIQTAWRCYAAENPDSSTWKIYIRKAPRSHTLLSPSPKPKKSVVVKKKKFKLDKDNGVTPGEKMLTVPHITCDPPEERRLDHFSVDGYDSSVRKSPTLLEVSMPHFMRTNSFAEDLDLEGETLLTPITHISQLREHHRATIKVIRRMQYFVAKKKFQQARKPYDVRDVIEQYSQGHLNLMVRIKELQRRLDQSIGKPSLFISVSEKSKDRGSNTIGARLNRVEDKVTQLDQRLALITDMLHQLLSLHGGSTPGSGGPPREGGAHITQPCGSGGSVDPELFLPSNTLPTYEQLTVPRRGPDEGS
#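 Assay system: CHO-K1 cells stably expressing KCNQ1. Medium: assay buffer for compound exposure, DMSO matched across wells. Timing: 37 °C overnight plating, 90-min dark dye load, 20-min compound pretreatment. Signal: kinetic FluxOR fluorescence, 10 s baseline plus 110 s post-stimulus.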
# KCNQ1 block – blocks the human KCNQ1 potassium channel. P51787. CHO-K1 KCNQ1, FluxOR thallium flux fluorescence; stronger effect = higher value. B-score at 10 µM. 1.3% of 310,000 active. AID 2642;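 active = compounds whose thallium flux B-score, printed positive for inhibition, exceeds three library SD while starting fluorescence stays within three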;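 note: channel opened by potassium depolarization with thallium stimulus after 20 min compound exposure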
# Cl transport mod – modulates chloride dependent transport by human KCC2. Q9H2X9. KCC2 cells, thallium flux FluoZin-2 fluorescence. B-score of Tl+ flux slope (higher = more flux/activation; lower = inhibition) at 10 µM. 2.2% of 190,000 active. AID 1456;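 active = thallium flux slope and its plate-corrected score both differing from the plate sample mean at a set confidence after two filtering rounds, in either direction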;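 note: slope of fluorescence scaled to starting intensity during 10 to 20 s after thallium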
# hERG protect – compounds protecting human hERG from proarrhythmic drug block; activation (rescue from dofetilide block), less the hit threshold, % at 10 µM; AID 1511; 0.51% of 310,000 active; CHO-hERG, FluxOR thallium flux, dofetilide IC70 present;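 active = activation above the mean of controls blocked by dofetilide plus 5 SD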;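 note: thallium influx through hERG after potassium depolarization seen as dye fluorescence rise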
# The depositor's hits bear a star; i = inactive; nt = no result given; ! = not confirmed by another sample.
SMILES,KCNK3 block,KCNK9 block,KCNQ1 pot,KCNQ1 block,Cl transport mod,hERG protect
CSc1nc(N)nc(SCC(=O)C23CC4CC(CC(C4)C2)C3)c1C#N,i,-7.5*,i,i,0.034,-16
CCCCN(C(=O)c1cccc(S(=O)(=O)N(CC)c2ccccc2)c1)c1c(N)n(CC(C)C)c(=O)[nH]c1=O,i,nt,nt,nt,nt,nt
Cc1ccc(OCC(=O)N2N=C(C(F)(F)F)CC2(O)C(C)(C)C)cc1C (stereo not given),i,i,i,7*,-0.79,-6
Cc1cccc(NC(=O)c2ccc(COc3ccccc3)o2)n1,i,i,i,i,nt,-6
COc1ccc(CC(=O)Nc2cccc(-c3nnc(-c4ccco4)o3)c2)cc1,i,i,i,i,-0.28,1
Cc1ccc(S(=O)(=O)N2CCCCC2C(=O)Nc2nncs2)cc1 (stereo not given),i,i,i,i,0.94,-9
CCOc1ccccc1NC=C1C(=O)OC2(CCCCC2)OC1=O,i,i,i,i,-0.66,5.1*
COc1cc(NC(=O)C(=O)NNC(=O)C2CCCCC2)c(OC)cc1Cl,i,i,i,i,51*,2
Nc1ncncc1-c1ccccc1Cl,i,nt,nt,nt,nt,nt
Cc1c(C)n(Cc2ccccc2)c2ncnc(Cl)c12,i,i,i,i,nt,-16
CC(C)OCCCNC(=O)c1ccc(NC(=O)C2=CSCCO2)cc1,i,i,i,i,nt,-9
Cc1noc(C)c1S(=O)(=O)Nc1cccc(C(F)(F)F)c1,i,i,i,6*,nt,-8
CCCCn1c(N)c(N(CC(C)C)C(=O)c2ccc(OC)c(S(=O)(=O)N3CCOCC3)c2)c(=O)[nH]c1=O,i,nt,nt,nt,nt,nt
COc1ccc([N+](=O)[O-])cc1N(CC(O)CN(CC(C)C)CC(C)C)S(=O)(=O)c1ccccc1 (stereo not given),i,-6.7*,i,i,nt,-8
CC(=O)C1=C(c2cccc([N+](=O)[O-])c2)N(C(C)=O)n2c(C)nnc2S1,i,i,i,7*,1.9,-17
O=C(COC(=O)c1ccc[nH]c1=O)Nc1ccc(N2CCCCC2)cc1,i,nt,nt,nt,nt,nt
CCCCc1c(C)nc2nc(SCc3ccc(Cl)cc3)[nH]n2c1=O,i,i,i,6*,nt,-5
COc1cc(/C=N/Nc2nc(N3CCCC3)nc(N3CCCC3)n2)ccc1OCc1ccccc1F,i,i,i,i,-0.86,11*
CC1(C)CC(NC(=S)NC2CC2)CC(C)(C)N1,i,i,i,i,0.16,7.0*
CCNC(=O)N(CC)C[C@H]1N[C@@](Cc2ccccc2)(C(=O)OC)[C@H]2C(=O)N(C)C(=O)[C@@H]12,i,nt,nt,nt,nt,nt
Cc1noc(C)c1CSCC(=O)N(C)CC(=O)Nc1ccc(Cl)c(Cl)c1,i,i,i,i,nt,-18
CN(C)c1cccc(C(=O)OCC(=O)Nc2ccccc2Sc2ccccc2)c1,i,i,i,6*,-0.024,-14
CCN(CC)c1cccc(OC(=O)c2cccnc2Cl)c1,i,i,i,i,nt,-3
Cc1cnc(C(=O)OCC(=O)N2CCC(C)CC2)cn1,i,nt,nt,nt,nt,nt
CCCCn1c(N)c(N(C)C(=O)C2CC(=O)N(Cc3ccco3)C2)c(=O)[nH]c1=O (stereo not given),i,nt,nt,nt,nt,nt
SMILES,KCNK3 block,KCNK9 block,KCNQ1 pot,KCNQ1 block,Cl transport mod,hERG protect
CN=C(C)c1c(O)c2ccccc2oc1=O,i,i,i,i,-0.026,4.9*
Oc1c(N=Nc2ccccn2)ccc2ccccc12,i,i,29*,i,53*,25*
CCN(CC)c1ccc(NC(=O)c2ccco2)cc1,i,i,i,i,-0.0059,-10
CN1c2ccccc2C2(C)CCCC3=Cc4cc([N+](=O)[O-])cc([N+](=O)[O-])c4OC312 (stereo not given),i,i,i,i,0.15,-11
CC1(C)OC(=O)N(c2ccccc2)C12C=Cc1cc(Br)ccc1O2 (stereo not given),i,-7.2*,i,i,-0.082,-7
Cc1cccc(NC(=S)N/C(=N/S(=O)(=O)c2ccccc2)c2ccccc2)c1,i,i,i,i,3.5*,5.2*
CCCCCCCCCCCCCCCC[n+]1ccccc1,-11*!,nt,nt,nt,nt,nt
CCN1CCc2c(sc(NC(=O)c3ccc(S(=O)(=O)N4CCCCCC4)cc3)c2C(=O)NC)C1,i,i,i,i,nt,-7

# From PubChem BioAssay
